Shown are actives, neighbours in structure and some others; about 4.5% of the full set was active somewhere.
MrgX1 antagonist: human MrgX1 receptor antagonism, primary screen. B-score at 10 µM. 1.3% of 310,000 active. AID 588676. Q96LB2. MRGX1-HEK293 calcium flux, Fluo-4, BAM8-22 antagonism; hits give low values;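 active means calcium-response B-score plate-corrected more than 3 library SD below zero, starting fluorescence within 5 deviations, no agonist response on first addition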;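 further: peak minus trough fluorescence over baseline after final BAM8-22 challenge near maximal dose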
PHOSPHO1 inh: blocks human PHOSPHO1 phosphatase activity | 1.1% of 290,000 active | inhibition, % at 13.3 µM | AID 1565 | Q8TCT1 | recombinant PHOSPHO1, absorbance phosphatase assay; in the data active means inhibition above about 60%
Target sequence (Q8TCT1 whole entry, looked up): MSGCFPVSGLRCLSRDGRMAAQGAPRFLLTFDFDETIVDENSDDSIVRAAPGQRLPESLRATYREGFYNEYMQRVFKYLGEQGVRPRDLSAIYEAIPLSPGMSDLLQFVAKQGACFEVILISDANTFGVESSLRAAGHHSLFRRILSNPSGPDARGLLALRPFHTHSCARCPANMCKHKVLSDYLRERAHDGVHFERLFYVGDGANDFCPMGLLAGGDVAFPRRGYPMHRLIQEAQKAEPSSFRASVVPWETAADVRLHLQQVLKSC
MrgX1 ag: human MrgX1 receptor agonism, primary screen. Q96LB2. MrgX1-HEK293 cells, Fluo-4 calcium fluorescence, agonist mode; hits give high values. B-score at 10 µM. 0.44% of 310,000 active;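 active means calcium response B-score plate-corrected fluorescence ratio at least 3 library SD, with starting fluorescence B-score inside 5 SD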
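Assay system: stable human MrgX1 HEK293 cell line. Quantity: 15,000 cells per well. Schedule: cells plated overnight, dye loaded 0.5 h 37 °C, 0.5 h room temperature. Detection: Fluo-4 NW calcium-flux fluorescence, kinetic read. Read-out basis: peak-minus-minimum fluorescence over baseline, converted to B scores. Control set: positive and negative control wells on each plate.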
RGS4 block: human RGS4 inhibition; P49798; 0.45% of 310,000 active; AID 463165; B-score at 10 µM; HEK293 M3R/RGS4 inducible, Fluo-4 calcium flux; hits give high values; triggered by carbachol at its EC20;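 active means B-score, a plate-corrected calcium signal, over three deviations above library mean, with baseline fluorescence within five deviations of library mean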;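 further: RGS4 expression induced by doxycycline in cells with stable M3 receptor; B-score is computed from the integrated fluorescence ratio over baseline after carbachol; higher B-score means a larger calcium signal and so more RGS4 inhibition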
Target sequence (P49798 whole entry, looked up): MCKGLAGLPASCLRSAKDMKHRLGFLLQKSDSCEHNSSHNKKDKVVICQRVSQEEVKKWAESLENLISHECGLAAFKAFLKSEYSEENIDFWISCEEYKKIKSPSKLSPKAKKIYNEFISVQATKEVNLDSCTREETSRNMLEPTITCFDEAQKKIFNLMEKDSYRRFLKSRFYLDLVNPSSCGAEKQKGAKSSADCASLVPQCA
MrgX1 allo act: allosterically activates human MrgX1 receptor signaling; MrgX1-HEK293, Fluo-4 calcium flux, FDSS; hits give high values; 0.63% of 310,000 active; Q96LB2; B-score at 10 µM; AID 588675;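 active means plate-corrected calcium response at least 3 library SD above typical, normal starting fluorescence, not activating the receptor alone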;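 further: compound read alongside a low EC10 to EC30 dose of BAM8-22 agonist; peak minus trough fluorescence over baseline measured at the second addition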
RGS4 act: RGS4 potentiation or activation; HEK293 M3R/inducible RGS4, carbachol calcium flux Fluo4; hits give low values; B-score at 10 µM; 0.92% of 310,000 active; AID 463111;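 active means B-score of the integrated calcium signal more than 4 SD below the library mean, with starting fluorescence not abnormally high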;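 further: negative B-score means reduced calcium response which marks RGS4 activation or potentiation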
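System – HEK293 FlpIn-TREx cells, stable M3R, doxycycline-inducible RGS4 · Reagent – ECmax carbachol challenge · Times – compound preincubation 20 min at room temperature before agonist · Technique – Fluo4 fluorescence kinetic imaging of calcium · Measure – B score of integrated Fluo4 ratio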
Hits are given with their value; . = inactive; / = no result shown.

SMILES	MrgX1 antagonist	PHOSPHO1 inh	MrgX1 ag	RGS4 block	MrgX1 allo act	RGS4 act
COc1ccc2cc(C(c3nnnn3C3CCCC3)N3CCc4ccccc4C3)c(=O)[nH]c2c1 (stereo not drawn)	.	97.8	.	.	.	.
CCN(CC)c1ccc(N2C(=NC(=O)C3CC3)SC3CS(=O)(=O)CC32)cc1 (stereo not drawn)	.	.	.	.	.	.
COCCCNCCOc1ccc(C)cc1[N+](=O)[O-]	-4.89	.	.	.	.	.
COc1cccc(C(=O)Nc2cccc(-c3ccc(N4CCOCC4)nn3)c2)c1OC	.	/	.	.	.	-7.5
C=CCn1c(SCc2c(C)noc2C)nc2ccccc2c1=O	.	.	.	.	.	.
O=C(NCc1c(Cl)cccc1Oc1ccccc1)c1ccccc1	.	.	.	.	.	.
CC(C)CN1C(=S)SC(C)(C)C1n1oc(=O)n(-c2ccc(Cl)cc2)c1=O (stereo not drawn)	.	.	.	.	.	-11
COc1ccc(NC(=O)C/C(C)=N/NC(=O)COc2ccc(OC)cc2)cc1	.	.	.	.	.	.
COC(=O)c1cccc(-c2ccc(/C=N/N3C(=O)C4C5C=CC(C6CC56)C4C3=O)o2)c1 (stereo not drawn)	.	.	.	.	.	-9.9
COc1ccc(S(=O)(=O)NCC2CCCO2)cc1NC(=O)c1ccccc1F (stereo not drawn)	.	.	.	.	.	.
O=[N+]([O-])c1cncc([N+](=O)[O-])c1Nc1cccc(O)c1	.	.	38	.	.	.
COc1cc(/C=C2\C(=N)N3N=CSC3=NC2=O)ccc1OS(=O)(=O)c1ccccc1[N+](=O)[O-]	.	.	39	.	.	.
C#CCN(C#N)c1nc(NCC)nc(NC(C)C)n1	.	.	.	.	.	.
CC(=O)Oc1c(Br)cc(N(C(C)=O)S(=O)(=O)c2ccccc2)c2ccccc12	.	.	.	.	.	.
COc1cc(/C=N/NC(=O)c2cc[n+]([O-])cc2)ccc1O	.	.	.	.	.	.
O=C(Nc1ccccc1)c1nnsc1S(=O)c1ccc(Cl)cc1 (stereo not drawn)	.	93.0	.	.	.	.
CCn1c(COc2cccc(C)c2C)nnc1SCC(=O)N1CCN(c2ccc(OC)cc2)CC1	.	74	.	.	.	.
O=C(COC(=O)c1ccc([N+](=O)[O-])cc1Cl)Nc1cccnc1Cl	.	/	.	.	.	.
Cn1ncc(Cl)c1C(=O)N1CCN(c2ccccc2)CC1	.	.	.	.	.	.
N#Cc1c(-n2cccc2/C=N/O)sc2c1CCCC2	.	.	32	.	.	.
COc1ccccc1OCCCOc1ccc(/C=C2\SC(=O)NC2=O)cc1OC	.	.	.	.	.	-7.7
O=C(O)c1ccc(N/N=C/c2ccc(-c3ccccc3)cc2)cc1	/	.	/	.	/	.
COc1ccc(-c2nnc(SCC(=O)NCc3cccs3)n2C)cc1	.	.	.	.	.	.
CC1=CC(=O)C=C(C)C1=NOC(=O)c1cccc([N+](=O)[O-])c1	.	.	.	.	.	.
C[C@]12C(=O)N(c3ccc(C(F)(F)F)cc3)C(=O)N1[C@@H]1c3ccccc3OC[C@@H]1[C@H]2c1ccccc1	.	.	.	.	.	.
SMILES	MrgX1 antagonist	PHOSPHO1 inh	MrgX1 ag	RGS4 block	MrgX1 allo act	RGS4 act
O=C(O)CSc1ncnc2scc(-c3ccccc3)c12	.	.	.	.	.	.
CCNC(=S)NNC(=O)c1cc(Br)cs1	.	.	.	.	.	.
COc1ccc(OC)c(CCNC(=O)CN2C(=O)CCSc3ccccc32)c1	.	.	.	.	.	.
COc1cc(/C=N/Nc2ccc(C(F)(F)F)cn2)ccc1O	.	.	.	.	7.51	.
CC1(C)OC2C(O1)[C@@H](CO)O[C@H]2n1cnc2c(N)ncnc21 (stereo partly drawn)	.	.	.	.	.	.
COc1ccc2oc(C(=O)OCC(=O)Nc3ccccc3)c(C)c2c1	.	.	.	.	.	.
Cc1nn(-c2ccccc2)c(Cl)c1/C=C1/C(=N)N2N=C(C(C)C)SC2=NC1=O	.	.	.	.	9.6	.
O=Cc1cc(Br)c(OC(=O)N2CCOCC2)c(Br)c1	.	.	27	.	.	.
CCc1ccc(C(C(=O)NCc2ccc(OC)cc2)N(CCOC)C(=O)Cc2cccs2)cc1 (stereo not drawn)	.	.	.	.	.	.
CCNc1ccc(Br)cc(C(=O)/C=C/c2ccccc2Cl)c1=O	-6	/	.	.	.	.
C#CCOCCOCCOCCNc1nc(N2CCN(C(=O)CCCCCCCCCCNC(=O)[C@H]([C@@H](C)CC)n3cc(CCCCN=C(N)N)nn3)CC2)nc(N2CCN(C(=O)CCCCCCCCCCNC(=O)[C@H](CCCCN)n3cc(C[C@@H](C)CC)nn3)CC2)n1	.	/	61	/	.	/
C#CCN(C)CC/C=C1\c2ccccc2CSc2ccccc21	.	.	.	.	.	-8.66
Cc1ccc(S(=O)(=O)/N=C2/NC(=O)/C(=C/c3ccccn3)S2)cc1	.	.	.	.	.	.
O=C(c1ccc(COc2ccc(Cl)cc2Cl)o1)N1CCCC1	.	.	.	.	.	-7.58
S=C(Nc1ccc(N2CCOCC2)cc1)Nc1ccc2nc(-c3ccco3)c(-c3ccco3)nc2c1	.	92	.	.	.	-7
CCCCCc1ccc(OCCCC[n+]2cccc(C)c2)c(CCCCC)c1	.	.	.	.	.	-8.7
COc1ccc(O[C@H]2C=C[C@@H](c3ccccc3)O[C@@H]2COC(=O)CC/C(C)=N/O[C@@H](C)c2cn([C@H](CO)Cc3ccccc3)nn2)cc1	/	.	/	/	/	/
COc1ccc(CCN2CC(C(=O)N(C)CCn3nc(C)cc3C)CCC2=O)cc1 (stereo not drawn)	.	.	.	.	.	.
CCCC(=O)Nc1nc(C)c(-c2csc(Nc3cc(OC)ccc3OC)n2)s1	.	89	.	.	.	.
Cc1cccc(CN2CCN(C(=O)CCl)CC2)c1	.	.	.	.	.	.
NC(=O)CC(NC(=O)c1cccc(Br)c1)c1ccc(NC2CCN(Cc3ccccc3)CC2)c([N+](=O)[O-])c1 (stereo not drawn)	.	.	.	.	.	.
COCc1n[nH]c(=S)n1-c1ccccc1	.	64	.	.	.	.
Cc1cc(C2(c3ccc(O)c(C)c3)C(=O)Nc3ccccc32)ccc1O	.	.	.	.	.	.
O=C(NC1CCCC1)C(c1ccccc1F)N(C(=O)c1ccco1)C1CCCC1 (stereo not drawn)	.	.	.	.	.	-7.1
N#CCC(=O)N1CCN(C=O)CC1	-5.5	.	.	.	.	.
c1c2c(cc3sc(N4CCOCC4)nc13)OCO2	.	93.4	.	.	.	.
CC(C)C(C(=O)Nc1ccncc1)c1ccc(Cl)cc1 (stereo not drawn)	-4.58	.	.	.	.	.
O=C(NN1CC(C(=O)OCc2ccc(Cl)cc2Cl)CC1=O)c1ccccc1 (stereo not drawn)	.	61	.	.	.	.
